Experiment [1] relates to Human immunodeficiency virus 1. Briefly: Anti-viral activity against HIV-1 LAI infected in human MT2 cells assessed as reduction in p24 Gag protein production. It counts as functional, cell-based. To be noted: Human immunodeficiency virus 1, M:B_Lai.
Experiment [2] can be described thus: Inhibition of HIV-1 protease using fluorogenic substrate by fluorescence assay. Further details: species or system Human immunodeficiency virus 1.
Experiment [3] concerns Human immunodeficiency virus 1. Briefly: Antiviral activity against HIV-1 harboring protease I50V mutant. It counts as functional.
The test system of experiment [4] is Human immunodeficiency virus 1. The experiment can be described thus: Antiviral activity against wild type HIV-1 NL4-3 infected in human MT4 cells assessed as reduction in p24 Gag protein production. It counts as functional, cell-based. The note with it: Human immunodeficiency virus 1, NL4-3, MT4.
Experiment [5] relates to Human immunodeficiency virus 1. Briefly: Antiviral activity against darunavir-resistant HIV1 harboring protease L10I/[…]K20R/L24I/V32I/M36I/M46L/L63P/V82A/L89M mutant infected in human MT4 cells assessed as reduction in p24 Gag protein production. It counts as functional, cell-based. To be noted: Human immunodeficiency virus 1, MT4. The method in brief: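 MT-4 cells (1×10^4) infected with 50 TCID₅₀ of wild-type HIV-1 NL4-3 or the DRV-resistant variant HIV-1 DRV^R P20 (protease L10I/I15V/K20R/L24I/V32I/M36I/M46L/L63P/V82A/L89M). Cells then cultured with various concentrations of each protease inhibitor. IC50 determined from p24 assay. Each assay run in triplicate. Values are means of three independent experiments, with fold-change relative to wild type.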

Experiment [6] can be described thus: Ratio of IC50 for darunavir-resistant HIV1 harboring protease L10I/I15V/K20R/L24I/V32I/M36I/M46L/L63P/V82A/L89M mutant infected in human MT4 cells to IC50 for wild type HIV1 NL4-3 infected in human MT4 cells. It counts as functional.
Experiment [7] can be described thus: Inhibition of wild-type HIV-1 protease. Further details: species or system Human immunodeficiency virus 1.

A word on the IC50: it is the concentration at which inhibition is half-maximal. The term Ki denotes a dissociation constant, usually derived from enzyme kinetics or from competition with a known ligand. High values mean weaker binding, low ones tighter binding. On to `COc1ccc2c(c1)COCCCCCCCCN(C[C@@H](O)[C@H](Cc1ccccc1)NC(=O)O[C@H]1CO[C@H]3OCC[C@H]31)S2(=O)=O`, for which, in experiment [1], the IC50 turned out to be 31 nM. In experiment [2], this compound came in with a Ki of 0.062 nM.
On to `COc1ccc2c(c1)OCCCCCOCCN(C[C@@H](O)[C@H](Cc1ccccc1)NC(=O)O[C@H]1CO[C@H]3OCC[C@H]31)S2(=O)=O`, for which the Ki in experiment [2] came out at 4.21 nM.
Turning to `CC(C)CN(C[C@@H](O)[C@H](Cc1ccccc1)NC(=O)O[C@H]1CO[C@H]2OCC[C@H]21)S(=O)(=O)c1ccc(N)cc1`, the 50% inhibitory concentration (IC50) in experiment [3] amounted to 1.6 nM.
Consider `COc1ccc2c(c1)OCCCCCN1C(=O)CC[C@H]1CN(C[C@@H](O)[C@H](Cc1ccccc1)NC(=O)O[C@H]1CO[C@H]3OCC[C@H]31)S2(=O)=O`, for which, in experiment [1], the IC50 was greater than 1000 nM. In experiment [2], this compound displayed a Ki of 27 nM.
As to `COc1ccc2c(c1)OCCCCCCOCCN(C[C@@H](O)[C@H](Cc1ccccc1)NC(=O)O[C@H]1CO[C@H]3OCC[C@H]31)S2(=O)=O`, in experiment [1], the IC50 was greater than 1000 nM. Also, the Ki in experiment [2] was determined as 9.85 nM.
In the case of `Nc1ccc2c(c1)COCCCCCCCN(C[C@@H](O)[C@H](Cc1ccccc1)NC(=O)O[C@H]1CO[C@H]3OCC[C@H]31)S2(=O)=O`, the IC50 in experiment [1] was determined as 2 nM; in experiment [4], 1.5 nM; in experiment [5], 20 nM. Moreover, the affinity in experiment [2], expressed as Ki, was 0.014 nM. Also, in experiment [6], the “Ratio IC50” value came out at 13.
As to `COc1ccc2c(c1)OCCCCCN(S(C)(=O)=O)CCN(C[C@@H](O)[C@H](Cc1ccccc1)NC(=O)O[C@H]1CO[C@H]3OCC[C@H]31)S2(=O)=O`, in experiment [2], the Ki was determined as 33.3 nM.
As to `COc1ccc2c(c1)COC/C=C/CCCCCN(C[C@@H](O)[C@H](Cc1ccccc1)NC(=O)O[C@H]1CO[C@H]3OCC[C@H]31)S2(=O)=O`, the affinity in experiment [2] corresponds to a Ki of 0.55 nM. Compared with the last compound, the Ki is about 61-fold lower.
`COc1ccc2c(c1)OCCCCCCN(S(C)(=O)=O)CCN(C[C@@H](O)[C@H](Cc1ccccc1)NC(=O)O[C@H]1CO[C@H]3OCC[C@H]31)S2(=O)=O` came in with a Ki in experiment [2] of 13.3 nM.
As to `COc1ccc2c(c1)COCCCCCCCN(C[C@@H](O)[C@H](Cc1ccccc1)NC(=O)O[C@H]1CO[C@H]3OCC[C@H]31)S2(=O)=O`, the IC50 in experiment [1] was 5.3 nM; in experiment [4], 3.6 nM; in experiment [5] it was 240 nM. The affinity in experiment [2] corresponds to a Ki of 0.062 nM. Also, the “Ratio IC50” value in experiment [6] worked out at 67.
As to `COc1ccc2c(c1)OCCCCCN1C(=O)CC[C@@H]1CN(C[C@@H](O)[C@H](Cc1ccccc1)NC(=O)O[C@H]1CO[C@H]3OCC[C@H]31)S2(=O)=O`, the IC50 in experiment [1] turned out to be 122 nM. For the same compound, the affinity in experiment [2] corresponds to a Ki of 0.46 nM.
In the same order, the values of `COc1ccc2c(c1)COC/C=C\CCCCN(C[C@@H](O)[C@H](Cc1ccccc1)NC(=O)O[C@H]1CO[C@H]3OCC[C@H]31)S2(=O)=O` are 54 nM and 0.029 nM.
For `COc1ccc2c(c1)COC/C=C\CCCCCN(C[C@@H](O)[C@H](Cc1ccccc1)NC(=O)O[C@H]1CO[C@H]3OCC[C@H]31)S2(=O)=O`, the Ki in experiment [2] amounted to 0.64 nM.
On to `COc1ccc(S(=O)(=O)N(CC(C)C)C[C@@H](O)[C@H](Cc2ccccc2)NC(=O)O[C@H]2CO[C@H]3OCC[C@H]32)cc1`, for which 1.2 nM corresponded to half-maximal inhibition in experiment [3] (IC50). The compound further came in with a Ki in experiment [7] of 0.014 nM.
Consider `COc1ccc2c(c1)OCC/C=C/CN1C(=O)CC[C@@H]1CN(C[C@@H](O)[C@H](Cc1ccccc1)NC(=O)O[C@H]1CO[C@H]3OCC[C@H]31)S2(=O)=O`, for which the IC50 in experiment [1] was 176 nM. In addition, the Ki in experiment [2] was 0.47 nM.
For `COc1ccc2c(c1)OCC/C=C\CN1C(=O)CC[C@@H]1CN(C[C@@H](O)[C@H](Cc1ccccc1)NC(=O)O[C@H]1CO[C@H]3OCC[C@H]31)S2(=O)=O` the same measures were 22 nM and 13.2 nM.
With `COc1ccc2c(c1)COC/C=C/CCCCN(C[C@@H](O)[C@H](Cc1ccccc1)NC(=O)O[C@H]1CO[C@H]3OCC[C@H]31)S2(=O)=O`, in experiment [1], the IC50 came out at 46 nM. In addition, in experiment [2], the affinity corresponds to a Ki of 0.015 nM.

These data come from ChEMBL document CHEMBL4043264, “Design, synthesis, X-ray studies, and biological evaluation of novel macrocyclic HIV-1 protease inhibitors involving the P1'-P2' ligands” (Bioorg Med Chem Lett, 2017).
